From PubChem BioAssay
Calls of active or inactive are those of the source.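 How the source made its calls, unless noted: active means compounds giving at least 50% inhibition in the cell-based MKP-3 phosphatase rescue imaging test; inactive means the rest.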

How the values were obtained:
[1] = inhibitors of TNFa-induced NFkB p65 translocation, primary screen, imaging, HUVEC, MLSMR starter and 10KST1 sets (AID 438;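 active means inhibition above 20% together with a positive visual image hit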;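 further: compound added about 3h40 before a 20 min TNFalpha stimulation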;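 on inhibition: signal is the nuclear over cytoplasmic p65 intensity ratio per well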); settings: HUVEC TNFa-induced p65 nuclear translocation; cell count: measured here: nuclei count (cytotoxicity indicator), at 2.08 µM; inhibition: at 2 µM, stronger effect = higher value, 0% TNFa-plus-vehicle, 100% no-TNFa wells
[2] = inhibitors of E-selectin induction by TNFa, primary screen, imaging, HUVEC, immunofluorescence, MLSMR starter and 10KST1 sets (AID 487;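 active means visually confirmed hit in the image check and inhibition above 20%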;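 on inhibition: signal is fraction of cell area covered by stained E-selectin grains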;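 on nuclei count: 100% = median nuclei count of all wells on the same plate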); settings: HUVEC TNFalpha-induced E-selectin immunofluorescence imaging, at 2 µM; inhibition: stronger effect = higher value; nuclei count: measured here: cell number, toxicity
[3] = DUSP6 inhibitors restoring Erk phosphorylation by chemical complementation, primary imaging in DUSP6-transfected HeLa (AID 609); settings: HeLa MKP-3 transfected, phospho-Erk imaging KS statistic, at 10 µM, cells stimulated with TPA for 15 min;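 on inhibition: phospho-Erk level distribution per well compared with pooled transfected vehicle control wells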
[4] = target: Dual specificity protein phosphatase 6 (Homo sapiens) (UniProt Q16828); assay: as above; settings: HeLa MKP-3 transfected, phospho-Erk imaging KS statistic; at 10 µM; stronger effect = higher value; cells stimulated with TPA for 15 min
[5] = target: Voltage-gated potassium channel subunit beta-2 (Rattus norvegicus) (UniProt P62483); assay: KvBeta enzyme negative modulators, primary screen, biochemical, NADPH fluorescence (AID 622;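 active means fluorescence slope higher than the sample average by over 3 SD, cut at about -0.22 in these data, passing the limit was not always enough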;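 further: slope of raw intensity against log time taken from 70 to 1610 s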); settings: recombinant KvBeta, 4-cyanobenzaldehyde reduction, at 10 µM, stronger effect = higher value
[6] = target: Voltage-gated potassium channel subunit beta-2 (Rattus norvegicus) (UniProt P62483); assay: KvBeta positive modulators, primary screen, biochemical, NADPH fluorescence (AID 623;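 active means NADPH fluorescence slope more negative than the mean of all samples by about 3 SD, 99.7% confidence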;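 further: fluorescence intensity change per second fitted from 20 to 320 s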); settings: Recombinant KvBeta, NADPH fluorescence decrease slope, 10 min; at 10 µM; stronger effect = lower value
[7] = target: Alpha-2C adrenergic receptor (Homo sapiens) (UniProt P18825); assay: modulators of alpha2C/GIRK thallium flux, primary screen, cell-based, HEK293 alpha2C/GIRK1/2 (AID 624;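 active means fluorescence slope after compound addition differing from the mean of all screened samples at 99.7% confidence, in either direction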;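 further: slope of fluorescence ratio to pre-addition baseline per second over 15 to 24 s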); settings: thallium flux BTC fluorescence, at 10 µM, actives lie on both sides
[8] = inhibitors of larval lipid processing in zebrafish, primary screen, whole organism, PED6 fluorescence, gall bladder and intestine (AID 686;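 active means a full or partial loss of lipid-probe fluorescence in the fish gall bladder, intestine or both, judged by eye; inactive means no fluorescence loss, or compound toxic to the fish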;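 further: larvae 5 to 7 days old with five fish per well; signal comes from phospholipase A2 cleavage of quenched PED6 carried via bile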); settings: Zebrafish larvae PED6 lipid processing, fluorescence scoring; screened at 20 µM (by protocol)
In short: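 Incubation: overnight exposure of larvae to compound plus PED6 / Test system: live zebrafish larvae aged 5-7 days, whole organism / Amount: 5 larvae per well / Read-out basis: visual per-well fluorescence inhibition score / Signal: visual fluorescence microscopy scoring of gall bladder, gut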

[9] = inhibitors of Chlamydomonas gravitaxis, primary screen, whole organism, Chlamydomonas reinhardtii, WT vs cilia-less mutant, absorbance, 96-well (AID 463189;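 active means inhibition at or above 50% relative to wild type and mutant plate controls; inactive means inhibition below 50%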;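 further: 0% = wild type cc124 cells in DMSO and 100% = ciliumless bld1 mutant cells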); settings: OD600 absorbance, 2 days, at 10 µM, stronger effect = higher value
[10] = measured here: cell density z-score
[11] = measured here: nuclear c-Myc green intensity z-score
[12] = measured here: nuclear pErk red intensity z-score, stronger effect = higher value

Sequence of Alpha-2C adrenergic receptor (Homo sapiens) (P18825 whole entry, looked up): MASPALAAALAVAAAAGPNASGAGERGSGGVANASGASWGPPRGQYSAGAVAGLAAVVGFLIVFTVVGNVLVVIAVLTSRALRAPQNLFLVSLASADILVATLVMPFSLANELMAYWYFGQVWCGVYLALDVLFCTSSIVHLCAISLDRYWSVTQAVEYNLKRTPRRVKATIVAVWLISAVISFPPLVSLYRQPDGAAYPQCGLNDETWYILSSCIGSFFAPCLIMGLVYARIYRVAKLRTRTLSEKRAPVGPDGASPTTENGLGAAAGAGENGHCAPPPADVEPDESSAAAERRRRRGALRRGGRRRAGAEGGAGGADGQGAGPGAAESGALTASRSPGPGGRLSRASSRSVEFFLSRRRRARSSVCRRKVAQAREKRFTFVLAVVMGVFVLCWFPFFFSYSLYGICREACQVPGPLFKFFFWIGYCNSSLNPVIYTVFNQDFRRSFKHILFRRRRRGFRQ
Sequence of Voltage-gated potassium channel subunit beta-2 (Rattus norvegicus) (P62483 whole entry, looked up): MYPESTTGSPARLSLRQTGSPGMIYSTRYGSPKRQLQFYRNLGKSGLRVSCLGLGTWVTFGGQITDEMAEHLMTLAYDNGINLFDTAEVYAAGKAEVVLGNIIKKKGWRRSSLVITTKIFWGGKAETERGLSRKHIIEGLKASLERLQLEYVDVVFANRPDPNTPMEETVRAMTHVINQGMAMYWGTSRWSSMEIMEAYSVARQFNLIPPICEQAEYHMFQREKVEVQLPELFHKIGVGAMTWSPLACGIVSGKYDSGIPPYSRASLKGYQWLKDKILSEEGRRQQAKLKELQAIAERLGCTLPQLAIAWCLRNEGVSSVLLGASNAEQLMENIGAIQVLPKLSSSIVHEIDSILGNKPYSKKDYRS
Sequence of Dual specificity protein phosphatase 6 (Homo sapiens) (Q16828 whole entry, looked up): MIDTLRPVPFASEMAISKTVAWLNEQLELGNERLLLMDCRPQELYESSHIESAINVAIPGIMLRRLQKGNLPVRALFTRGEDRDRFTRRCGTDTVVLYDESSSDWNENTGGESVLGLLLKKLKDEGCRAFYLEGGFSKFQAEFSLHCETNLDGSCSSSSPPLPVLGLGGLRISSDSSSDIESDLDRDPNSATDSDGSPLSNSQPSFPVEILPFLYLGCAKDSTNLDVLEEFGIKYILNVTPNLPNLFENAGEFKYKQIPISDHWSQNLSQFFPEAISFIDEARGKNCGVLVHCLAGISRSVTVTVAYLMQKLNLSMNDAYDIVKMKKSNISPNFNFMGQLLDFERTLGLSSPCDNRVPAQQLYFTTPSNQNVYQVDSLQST

Row | SMILES | cell count [1] | inhibition [1] | inhibition [2] | nuclei count [2] | z-score [3, 10] | z-score [3, 11] | z-score [3, 12] | inhibition [4] | fluorescence slope [5] | NADPH fluorescence slope [6] | slope [7] | outcome [8] | inhibition [9]
1 | Cc1ccc(NC(=O)CSC2=C(C#N)C(c3ccco3)C3=C(CCCC3=O)N2)cc1 (stereo unspecified) | 382 | 1.6% (inactive) | -118% (inactive) | 144% | 1.1 | -0.193 | -0.0699 | -0.584% (inactive) | -0.438 (inactive) | -5.7e-07 (inactive) | 0.00635 (inactive) | inactive | 32.7% (inactive)
2 | COc1ccc(C(=O)N/C(N)=N/c2nc3ccccc3o2)cc1 | 557 | -12.2% (inactive) | -140% (inactive) | 137% | 0.0574 | 0.314 | 0.889 | -3.97% (inactive) | -0.499 (inactive) | -3.2e-05 (inactive) | 0.0048 (inactive) | inactive | 14.5% (inactive)
3 | COc1ccc(OC)c2c1CCC2=O | 434 | -0.5% (inactive) | 3.9% (inactive) | 102% | -0.357 | -1.08 | -0.0279 | -1.12% (inactive) | -0.0756 (inactive) | 8.5e-06 (inactive) | 0.00599 (inactive) | inactive | 9.78% (inactive)
4 | CCCC1C2C(=O)N(c3ccccc3OC)C(=O)C2ON1c1ccccc1 (stereo unspecified) | 329 | -20.4% (inactive) | -107% (inactive) | 93.8% | 1.11 | 1.02 | 0.149 | 11.3% (inactive) | -0.536 (inactive) | -2.6e-05 (inactive) | 0.00508 (inactive) | inactive | 32.4% (inactive)
5 | COc1ccc(OC)c(C2NC(=O)c3sc(=S)n(-c4ccccc4)c3N2)c1 (stereo unspecified) | 612 | -8.4% (inactive) | -60.3% (inactive) | 159% | -1 | 0.762 | 1.43 | -6.86% (inactive) | -0.369 (inactive) | -6.5e-05 (inactive) | 0.00525 (inactive) | inactive | -6.25% (inactive)
6 | O=C1c2ccccc2C(=O)N1CCN1CCc2ccccc21 | 404 | -3.1% (inactive) | -131% (inactive) | 166% | 0.756 | -0.637 | -0.565 | 13.2% (inactive) | -0.394 (inactive) | -5.6e-05 (inactive) | 0.00539 (inactive) | inactive | -3.59% (inactive)
7 | O=C(Nc1cccnc1)c1cccnc1 | 639 | 0.9% (inactive) | -26.7% (inactive) | 158% | -0.532 | 0.364 | -0.22 | 0.671% (inactive) | -0.534 (inactive) | -3.1e-05 (inactive) | 0.00505 (inactive) | inactive | 3.69% (inactive)
8 | C/C(=N\O)c1ccc2[nH]ccc2c1 | 578 | 0.2% (inactive) | 45.4% (inactive) | 161% | 0.0779 | 0.348 | -0.861 | -7.01% (inactive) | -0.341 (inactive) | -3.6e-05 (inactive) | 0.00435 (inactive) | inactive | -2.54% (inactive)
9 | CC(C)C1Cc2c(sc3c2c(=O)n(-c2ccccc2)c2nncn32)CO1 (stereo unspecified) | 603 | -21.3% (inactive) | -90.9% (inactive) | 179% | -0.575 | -0.884 | 1.06 | 3.56% (inactive) | -0.379 (inactive) | -5.4e-05 (inactive) | 0.00589 (inactive) | inactive | -0.205% (inactive)
10 | COc1cc([C@@H]2[C@H]3CNCC=C3C(C#N)=C(N)C2(C#N)C#N)ccc1OC(C)C | 520 | -3.4% (inactive) | -13.2% (inactive) | 156% | -0.404 | -0.17 | -2.38 | 2.46% (inactive) | -0.251 (inactive) | 7.5e-06 (inactive) | 0.00559 (inactive) | inactive | -1.69% (inactive)
11 | CCOC(=O)CSC1=C(C#N)C(c2ccc(OC)cc2)C2=C(CC(C)(C)CC2=O)N1 (stereo unspecified) | 362 | -10.7% (inactive) | -126% (inactive) | 174% | 0.65 | -1.25 | -0.233 | -8.59% (inactive) | -0.411 (inactive) | -0.000354 (inactive) | 0.00489 (inactive) | inactive | 25.7% (inactive)
12 | CCCc1cc(C(=O)Cc2ccc(F)cc2)c(O)cc1O | 563 | -8.9% (inactive) | -180% (inactive) | 128% | 0.0278 | -0.762 | -1.21 | 19.8% (inactive) | -0.507 (inactive) | -3.4e-06 (inactive) | 0.00499 (inactive) | inactive | 74.4% (active)
13 | CC(C)c1cc(NCCN2CCOCC2)n2c(nc3ccccc32)c1C#N | 530 | -16.7% (inactive) | -13.5% (inactive) | 100% | 0.71 | 0.53 | -0.442 | 10.1% (inactive) | -0.493 (inactive) | -8.7e-06 (inactive) | 0.00455 (inactive) | inactive | -6.96% (inactive)
14 | COc1ccc(C2CC(C(F)(F)F)n3ncc(C(=O)NCC4CCCO4)c3N2)cc1OC (stereo unspecified) | 536 | -1.8% (inactive) | 12.3% (inactive) | 132% | -0.241 | -1.11 | 1.35 | 3.66% (inactive) | -0.51 (inactive) | -6.1e-05 (inactive) | 0.00469 (inactive) | inactive | -9.44% (inactive)
15 | Cc1nc2n[nH]c(N)c2c2c1COC(C)(C)C2 | 674 | -22.2% (inactive) | -454% (inactive) | 178% | 0.565 | -1.79 | -0.0762 | 5.57% (inactive) | -0.516 (inactive) | -0.000106 (inactive) | 0.00411 (inactive) | inactive | 3.25% (inactive)
16 | O=C(c1nsnc1-c1ccccc1O)N1CCCCC1 | 500 | -8% (inactive) | -58.8% (inactive) | 86.9% | 0.333 | 0.0172 | 0.334 | 17.8% (inactive) | -0.563 (inactive) | -9.1e-06 (inactive) | 0.007 (inactive) | inactive | 24.8% (inactive)
17 | CC(C)Cc1nc(NCCN2CCOCC2)c(C#N)c2c1COC(C)(C)C2 | 572 | 2.6% (inactive) | -114% (inactive) | 192% | -1.39 | 1.03 | 0.72 | -6.86% (inactive) | -0.302 (inactive) | 2.3e-05 (inactive) | 0.00502 (inactive) | inactive | 4.53% (inactive)
18 | Clc1ccccc1-c1nn2c(-c3ccccn3)nnc2s1 | 603 | -6.7% (inactive) | -82.4% (inactive) | 167% | 0.327 | 0.132 | -0.483 | -0.674% (inactive) | -0.404 (inactive) | -0.000155 (inactive) | 0.00777 (inactive) | inactive | 48.8% (inactive)
19 | COCCOC(=O)C1=C(C)OC(N)=C(C#N)C1c1ccco1 (stereo unspecified) | 364 | -7.8% (inactive) | -269% (inactive) | 165% | -0.623 | -0.763 | 1.29 | -13.5% (inactive) | -0.406 (inactive) | -4.7e-05 (inactive) | 0.00481 (inactive) | inactive | 20.2% (inactive)
20 | CC1(C)Cc2nc(N)c(C(=O)NCCO)cc2CO1 | 668 | -10.5% (inactive) | 15.2% (inactive) | 184% | -0.73 | 0.225 | 0.421 | -3.98% (inactive) | -0.476 (inactive) | -3e-05 (inactive) | 0.00417 (inactive) | inactive | 6.5% (inactive)
21 | COc1ccccc1C(=O)N1CCN(Cc2ccc3c(c2)OCO3)CC1 | 590 | -14.5% (inactive) | 34.9% (inactive) | 183% | -2.41 | 2.03 | 1 | -15% (inactive) | -0.361 (inactive) | -4e-05 (inactive) | 0.0055 (inactive) | inactive | 12.2% (inactive)
22 | COc1ccc(Cn2c(O)cc(=O)[nH]c2=O)cc1 | 518 | -0.7% (inactive) | -49.2% (inactive) | 94% | -1.59 | 1.15 | -0.805 | 11.9% (inactive) | -0.386 (inactive) | 4.3e-06 (inactive) | 0.00581 (inactive) | inactive | -11.1% (inactive)
23 | COc1ccc(-n2c(=O)c3c4c(sc3n3c(C)nnc23)CC(C)CC4)cc1 (stereo unspecified) | 617 | 3.9% (inactive) | 15.9% (inactive) | 162% | -1.05 | 0.383 | -0.315 | -0.608% (inactive) | -0.324 (inactive) | 8.8e-06 (inactive) | 0.00514 (inactive) | inactive | 53.4% (active)
24 | COc1ccc2[nH]c3c(N4CCN(Cc5ccc6c(c5)OCO6)CC4)ncnc3c2c1 | 428 | -0.7% (inactive) | -50.8% (inactive) | 137% | 0.867 | -0.34 | 0.0587 | 0.671% (inactive) | -0.302 (inactive) | 2.3e-06 (inactive) | 0.00419 (inactive) | inactive | 141% (active)
25 | COc1ccc(C=NCCC2(O)CC(C)N(C)CC2C)cc1 (stereo unspecified) | 340 | -16.4% (inactive) | -85.1% (inactive) | 131% | 0.907 | -0.705 | -1.22 | -7.01% (inactive) | -0.427 (inactive) | -6e-05 (inactive) | 0.00607 (inactive) | inactive | 7.82% (inactive)
26 | CCCCOc1cccc(-c2nnc(N)s2)c1 | 629 | -13.6% (inactive) | 29.1% (inactive) | 161% | -0.391 | 0.503 | -0.82 | -13.3% (inactive) | -0.395 (inactive) | -4.2e-05 (inactive) | 0.00766 (inactive) | inactive | -2.21% (inactive)
27 | CCOC(=O)CCc1c(C)c(C#N)c2[nH]c3ccccc3n2c1=O | 536 | -1.4% (inactive) | -8.6% (inactive) | 82.5% | -0.186 | -0.0675 | -0.0374 | 15.9% (inactive) | -0.617 (inactive) | -3.7e-05 (inactive) | 0.00416 (inactive) | active; weak signal in gallbladder and intestine | 18.4% (inactive)
